One compound from ChEMBL document CHEMBL1136049, “Synthesis of syn- and anti-1-amino-3-[18F]fluoromethyl-cyclobutane-1-carboxylic acid (FMACBC), potential PET ligands for tumor detection” (J Med Chem, 2002) can be followed below.

Series [1] is filed under the species Rattus norvegicus. The series is described as follows: Radioactivity distribution in bone of normal fischer rat after injection of syn-[18F]-FMACBC after 5 min. Particulars: in vivo. Type of series: ADME, organism-based, Bone element. The method in brief:
(§1)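 Male Fischer 344 rats (200–250 g), normal, fed ad libitum, given ~85 μCi of 18F tracer in 0.3 mL sterile water IV through a tail vein catheter. Anesthesia was ketamine:xylazine IM. Groups of four were killed at 5, 30, 60 and 120 min. Tissues were weighed and gamma-counted against dose standards, decay-corrected, and expressed as mean % injected dose per gram.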

The species entered for series [2] is Rattus norvegicus. The series is described as follows: Radioactivity distribution in pancreas of tumor-bearing fischer rat after injection of anti-[18F]FMACBC after 120 min. Type of series: ADME, organism-based. Particulars: in vivo, 2 h. The gist of the method:
(§2)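 Male Fischer 344 rats with intracranial 9L gliosarcoma (4 × 10^4 cells stereotaxically implanted; used 17–19 days after implantation). About 35 μCi tracer in 0.3 mL sterile water was given by tail vein to awake, restrained rats. Rats were killed at 5, 60 or 120 min. Tissues, tumor and contralateral brain were weighed and gamma counted, decay-corrected, and expressed as %ID/g; n = 3–5 per time point.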

The species entered for series [3] is Rattus norvegicus. The experiment in a line: Radioactivity distribution in testis of normal fischer rat after injection of syn-[18F]-FMACBC after 30 min. Type of series: ADME, organism-based. Particulars: in vivo, 0.5 h. The method in brief:
(§3)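 Normal male Fischer 344 rats (200–250 g) were anesthetised with ketamine:xylazine i.m. and given about 85 μCi tracer in 0.3 mL sterile water via a tail vein catheter. Groups of four were killed at 5, 30, 60 and 120 min. Selected tissues were weighed and gamma counted with dose standards, decay-corrected, and expressed as mean %ID/g.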

Series [4] is filed under the species Rattus norvegicus. The experiment in a line: Radioactivity distribution in bone of tumor-bearing fischer rat after injection of anti-[18F]FMACBC after 120 min. The format is ADME, organism-based, Bone element. Particulars: in vivo, 2 h. The gist of the method:
(§4)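 Male Fischer 344 rats carrying intracranial rat 9L gliosarcoma, made by stereotaxic injection of 4 × 10^4 cells 17–19 days before. Awake restrained rats received ~35 μCi of 18F tracer in 0.3 mL sterile water IV by tail vein and were killed at 5, 60 or 120 min, n = 3–5. Tissues were weighed, gamma-counted, decay-corrected and expressed as % injected dose per gram.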

Series [5] is filed under the species Rattus norvegicus. The experiment in a line: Radioactivity distribution in heart of tumor-bearing fischer rat after injection of anti-[18F]FMACBC after 5 min. Type of series: ADME, organism-based. Particulars: in vivo. The gist of the method:
as §4

The species entered for series [6] is Rattus norvegicus. The experiment in a line: Radioactivity distribution in blood of normal fischer rat after injection of anti-[18F]FMACBC after 60 min. The format is ADME, organism-based. As to conditions: in vivo, 1 h. The method in brief:
as §1

The species entered for series [7] is Rattus norvegicus. The series is described as follows: Radioactivity distribution in liver of normal fischer rat after injection of syn-[18F]-FMACBC after 30 min. Type of series: ADME, organism-based. Particulars: in vivo, 0.5 h. The method in brief:
as §1

The species entered for series [8] is Rattus norvegicus. The experiment in a line: Radioactivity distribution in muscle of normal fischer rat after injection of anti-[18F]FMACBC after 5 min. Type of series: ADME, organism-based, Muscle tissue. As to conditions: in vivo. The gist of the method: as §3
Series [9] is filed under the species Rattus norvegicus. The experiment in a line: Radioactivity distribution in lung of tumor-bearing fischer rat after injection of syn-[18F]-FMACBC after 60 min. Type of series: ADME, organism-based. As to conditions: in vivo, 1 h. The gist of the method:
as §2

The species named for series [10] is Rattus norvegicus. The experiment in a line: Radioactivity distribution in pancreas of normal fischer rat after injection of anti-[18F]FMACBC after 60 min. The format is ADME, organism-based. Particulars: in vivo, 1 h. The gist of the method: as §3
The species named for series [11] is Rattus norvegicus. The series is described as follows: Radioactivity distribution in brain of normal fischer rat after injection of syn-[18F]-FMACBC after 120 min. Type of series: ADME, organism-based. Particulars: in vivo, 2 h. The method in brief: as §1
For series [12], the species on record is Rattus norvegicus. The experiment in a line: Radioactivity distribution in muscle of normal fischer rat after injection of syn-[18F]-FMACBC after 120 min. As to conditions: in vivo, 2 h. Type of series: ADME, organism-based, Muscle tissue. The gist of the method: as §3
Series [13] is filed under the species Rattus norvegicus. The experiment in a line: Radioactivity distribution in testis of tumor-bearing fischer rat after injection of anti-[18F]FMACBC after 60 min. The format is ADME, organism-based. As to conditions: in vivo, 1 h. The gist of the method: as §2
Series [14] is filed under the species Rattus norvegicus. The experiment in a line: Radioactivity distribution in tumor of tumor-bearing fischer rat after injection of anti-[18F]FMACBC after 60 min. As to conditions: in vivo, 1 h. Type of series: ADME, organism-based. The method in brief:
as §2

The species entered for series [15] is Rattus norvegicus. The series is described as follows: Radioactivity distribution in testis of normal fischer rat after injection of anti-[18F]FMACBC after 5 min. Particulars: in vivo. The format is ADME, organism-based. The method in brief:
as §3

The species entered for series [16] is Rattus norvegicus. The series is described as follows: Radioactivity distribution in spleen of normal fischer rat after injection of anti-[18F]FMACBC after 30 min. Type of series: ADME, organism-based. Particulars: in vivo, 0.5 h. The gist of the method: as §3
For series [17], the species on record is Rattus norvegicus. The series is described as follows: Radioactivity distribution in testis of tumor-bearing fischer rat after injection of anti-[18F]FMACBC after 5 min. The format is ADME, organism-based. As to conditions: in vivo. The method in brief: as §2
Series [18] is filed under the species Rattus norvegicus. The experiment in a line: Radioactivity distribution in testis of normal fischer rat after injection of anti-[18F]FMACBC after 30 min. The format is ADME, organism-based. Particulars: in vivo, 0.5 h. The method in brief:
as §3

Turning to `N[C@]1(C(=O)O)C[C@@H](CF)C1`, the ID/g in the series filed under Rattus norvegicus [1] stood at 0.7%; in the series listed under Rattus norvegicus [2], 2.17%; in the series filed under Rattus norvegicus [3], 0.29%; in the series listed under Rattus norvegicus [4], 0.19%; in the series filed under Rattus norvegicus [5], 0.58%; in the series filed under Rattus norvegicus [6], 0.33%. In addition, the ID/g came out at 0.37% in the series listed under Rattus norvegicus [7]; 0.46% in the series filed under Rattus norvegicus [8]; 0.31% in the series listed under Rattus norvegicus [9]; 3.83% in the series listed under Rattus norvegicus [10]; 0.21% in the series listed under Rattus norvegicus [11]; 0.6% in the series listed under Rattus norvegicus [12]. In addition, the ID/g in the series listed under Rattus norvegicus [13] was found to be 0.26%; in the series listed under Rattus norvegicus [14], 2.5%; in the series filed under Rattus norvegicus [15] it was 0.24%; in the series listed under Rattus norvegicus [16], 0.63%; in the series filed under Rattus norvegicus [17], 0.23%; in the series filed under Rattus norvegicus [18], 0.25%.
